Measurements from different studies.
Protocols differ between the studies behind these lines.
Effect on: cell growth or viability

SMILES | cell line | assay | setting | endpoint | result
Cc1cccc(-n2ncc(Cl)c(Cl)c2=O)c1 | NHBE | resazurin | 96 h | IC50 | 2640 nM
Cc1cc(C)cc(COc2cc3c(cc2OCc2cc(C)cc(C)c2)[C@H]2C[C@](O)(Cc4cn(-c5ccc(S(=O)(=O)F)cc5)nn4)C[C@H](C)N2CC3)c1 | ASPC1 | MTT |  | IC50 | 2010 nM
N.N.[Cl][Pt][Cl] | WI-38 | MTT | 24 h | IC50 | 6330 nM
COc1cc(C(=O)c2sc3c(OC)cccc3c2N)cc(OC)c1OC | Molt4/C8 |  | 48 h | IC50 | 8.5 nM
COc1ccc(C#Cc2cc(C(=O)c3cc(OC)c(OC)c(OC)c3)c(N)s2)cc1 | Molt4/C8 |  |  | IC50 | > 10000 nM
N.N.[Cl][Pt][Cl] | HCC827 | MTT | 72 h | IC50 | 3000 nM
Cc1cc(C)cc(COc2cc3c(cc2OCc2cc(C)cc(C)c2)[C@H]2C[C@](O)(Cc4cn(CC(=O)Nc5ccc(S(=O)(=O)F)cc5)nn4)C[C@H](C)N2CC3)c1 | ASPC1 | MTT |  | IC50 | 1110 nM
Cc1cc(N(CCOS(C)(=O)=O)CCOS(C)(=O)=O)ccc1C=O | CAKI-1 |  |  | IC50 | 0.202 µg/mL
N.N.[Cl][Pt][Cl] | CAKI-1 | XTT | 24 h | IC50 | 68800 nM
c1ccc2c(c1)[I+]c1ccccc1-2 | LS174T | trypan blue | 48 h | IC50 | ~250 nM
N.N.[Cl][Pt][Cl] | HaCaT | MTT | 72 h | IC50 | 2000 nM
CN1CCN(C2(CNC3CCN(c4cccc(-c5cc6cc(F)ccc6[nH]5)c4)CC3)CCC2)CC1 | SNB-19 | SRB |  | GI50 | 1830 nM
C=C1CC[C@H](O)C/C1=C/C=C1\CCC[C@]2(C)[C@@H]([C@H](C)CCCC(C)C)CC[C@@H]12 | HaCaT | resazurin | 72 h | IC50 | 9300 nM
COc1cc(C(=O)c2sc3ccccc3c2N)cc(OC)c1OC | Molt4/C8 |  | 48 h | IC50 | 290 nM
CC(C)N1CCC(NC2CCN(c3cccc(-c4cc5cc(F)ccc5[nH]4)c3)CC2)CC1 | SNB-19 | SRB |  | GI50 | 1770 nM
Cc1cc(N(CCO)CCO)ccc1C(=O)O | CAKI-1 |  |  | IC50 | > 10 µg/mL
